Target: T1, Proteinase-activated receptor 1 (Homo sapiens) (UniProt P25116)
T1 sequence (whole entry): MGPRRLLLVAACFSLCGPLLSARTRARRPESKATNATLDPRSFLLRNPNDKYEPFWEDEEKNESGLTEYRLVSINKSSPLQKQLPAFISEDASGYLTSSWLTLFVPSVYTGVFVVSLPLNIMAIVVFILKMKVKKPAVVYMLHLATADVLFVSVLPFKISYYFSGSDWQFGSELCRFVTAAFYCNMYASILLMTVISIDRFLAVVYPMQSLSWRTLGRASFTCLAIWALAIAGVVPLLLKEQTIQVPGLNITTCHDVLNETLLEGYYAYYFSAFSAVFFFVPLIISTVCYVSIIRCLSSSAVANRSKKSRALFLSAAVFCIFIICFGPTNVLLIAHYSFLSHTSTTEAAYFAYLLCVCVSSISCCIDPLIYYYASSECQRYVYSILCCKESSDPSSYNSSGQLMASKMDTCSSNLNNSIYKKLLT
Assay: Antagonist activity at PAR1 in human platelets assessed as inhibition of SFLLRN-induced aggregation at 10 uM after 5 mins relative to vehicle-treated control
Format: functional
Summary of the method: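 Human donors who had taken no platelet-altering drugs for two weeks gave venous blood into 3.2% buffered citrate. Spun at 250×g for 7 min to give PRP, then 900×g for 10 min to give PPP, which served as optical reference and diluent. Diluted PRP was preincubated 5 min at 37 °C with compound or DMSO vehicle, then challenged with SFLLRN. Maximal optical aggregation at 5 min was compared with SFLLRN/vehicle to give % inhibition.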

- inhibition: 98%
SMILES: NCC[C@H](NC(=O)[C@H](Cc1ccc(F)c(F)c1)NC(=O)Nc1ccc2c(CN3CCCC3)nn(Cc3c(Cl)cccc3Cl)c2c1)C(=O)NCc1ccccc1
